# Bioassay records as filed in PubChem BioAssay.
# Sampled rows, rich in hits. Any-hit rate of the full collection: about 1.6%.
# UCH37 DUB inh: human UCH37 deubiquitinating enzyme inhibition. Q9Y5K5. purified proteasome/UCH37, Ub-AMC cleavage fluorescence. inhibition, % (test concentration not listed). actives 0.33% (n = 330,000). AID 588478;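 active = mean inhibition over replicate wells above about 20%, limit read from the data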;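 note: 0% = compound-free wells with enzyme and 100% = wells lacking proteasome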
# Target sequence (Q9Y5K5 whole entry, looked up): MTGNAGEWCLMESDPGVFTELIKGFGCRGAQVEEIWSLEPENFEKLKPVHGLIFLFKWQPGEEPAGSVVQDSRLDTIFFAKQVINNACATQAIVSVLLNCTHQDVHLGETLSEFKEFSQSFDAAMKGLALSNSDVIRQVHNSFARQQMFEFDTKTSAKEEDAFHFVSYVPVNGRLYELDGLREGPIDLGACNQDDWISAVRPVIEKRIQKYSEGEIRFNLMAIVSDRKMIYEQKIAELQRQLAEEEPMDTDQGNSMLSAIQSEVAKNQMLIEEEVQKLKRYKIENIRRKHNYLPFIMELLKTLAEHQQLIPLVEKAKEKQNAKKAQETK
#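 assay system = human UCH37 enzyme supplied as purified proteasome complex | amount = proteasome at 0.15 nM in the dispensed enzyme solution | schedule = 30 min compound-proteasome preincubation then 25 min substrate reaction, room temperature | measured by = fluorescence, ex 355 nm, em 460 nm | benchmarks = no-proteasome wells (full inhibition) and compound-free wells (no inhibition)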
# HKDC1 inhibitor: inhibitors of human hexokinase HKDC1 | Q2TB90 | inhibition, % at 20 µM | actives 0.16% (n = 340,000) | AID 493160 | recombinant HKDC1, G6PDH/diaphorase resazurin coupled fluorescence;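 active = inhibition above about 35% when tested at 20 µM, limit read from the data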;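 note: plate controls were DMSO wells with enzyme for no effect and DMSO wells lacking enzyme for full effect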
#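 Material – in-house recombinant HK5 (HKDC1) enzyme · Quantity – HKDC1 at 5 µg/mL · Buffer or medium – pH 8.0 Tris buffer with 10 mM MgCl2 · Reagent – glucose with 1 mM ATP · Dosing – single 20 µM dose · Times – reaction time 90 min, room temperature, protected from light · Technique – resorufin fluorescence at 613 nm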
# GSTO1 inh: counter-screen for RBBP9 inhibitors: inhibitors of human GSTO1. recombinant GSTO1, activity-based probe fluorescence polarization. actives 1.1% (n = 300,000). AID 1974. inhibition, % at 5.96 µM;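 active = inhibition above the campaign mean inhibition plus 3 SD, cut at about 35% in these data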;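 note: 0% = GSTO1-1 with DMSO and 100% = wells lacking GSTO1-1 enzyme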
# PAD4 inh: inhibitors of human PAD4; Q9UM07; recombinant PAD4, RCA probe fluorescence polarization; inhibition, % at 6.36 µM; actives 0.41% (n = 330,000);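 active = percent inhibition above a cutoff equal to the mean of all tested compounds plus 3 SD, cut at about 15% in these data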;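 note: 0% = PAD4 with RCA probe and DMSO and 100% = probe without PAD4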
# TDP2 inh: blocks human TDP2 phosphodiesterase activity; inhibition, % at 12.8 µM; recombinant TDP2, T5PNP hydrolysis, p-nitrophenol absorbance 415 nm; actives 0.34% (n = 370,000);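 active = inhibition above the mean of all tested compounds plus 3 SD, set per campaign, cut at about 25% in these data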;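 note: 0% = DMSO with enzyme and 100% = buffer with substrate but no TDP2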
# Target sequence (O95551 whole entry, looked up): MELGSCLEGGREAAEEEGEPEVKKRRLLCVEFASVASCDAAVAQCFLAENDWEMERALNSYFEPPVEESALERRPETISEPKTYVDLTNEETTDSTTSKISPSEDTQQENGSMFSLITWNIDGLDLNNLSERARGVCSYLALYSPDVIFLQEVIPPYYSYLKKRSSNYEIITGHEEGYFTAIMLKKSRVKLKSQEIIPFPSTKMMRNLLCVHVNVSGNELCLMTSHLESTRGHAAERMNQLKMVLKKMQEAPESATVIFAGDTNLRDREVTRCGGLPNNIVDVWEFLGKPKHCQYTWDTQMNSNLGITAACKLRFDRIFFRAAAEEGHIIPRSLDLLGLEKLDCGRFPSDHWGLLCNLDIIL
#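 System – recombinant human TDP2 · Amount – 120 nM TDP2 per well · Buffer or medium – Mg2+-containing Tris-HCl buffer, pH 7.5 · Reagent – T5PNP substrate, 5 mM · Dosing – 12.8 µM single point, 1% DMSO · Incubation – 2 h at 37 °C · Measured by – epi absorbance · Read-out basis – percent inhibition · Benchmarks – high control without enzyme, low control DMSO plus TDP2 · Repeats – singlicate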
# CTSL1 counter: counter-screen for PFM18AAP inhibitors: inhibitors of F. hepatica cathepsin L1; actives 0.49% (n = 300,000); inhibition, % at 5.96 µM; recombinant F. hepatica cathepsin L1, Z-Leu-Arg-MCA fluorescence; AID 1906;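 active = inhibition above the mean of all tested compounds plus 3 SD, set per screening campaign, cut at about 17% in these data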;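 note: 0% = plate median of test compound wells and 100% = 1 µM Z-Phe-Ala-diazomethylketone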
# GSTO1 inh conf: GSTO1 (human) inhibition, confirmation; shares compounds with GSTO1 inh; recombinant GSTO1, probe fluorescence polarization; inhibition, % at 5.96 µM; actives 54% (n = 2,400); AID 2176;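 active = inhibition above the primary screen's cutoff, its mean inhibition plus 3 SD, cut at about 35% in these data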;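 note: loss of polarization as inhibitors block binding of rhodamine sulfonate ester activity probe; 0% = GSTO1 with DMSO and 100% = wells lacking GSTO1 enzyme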
# GSTO1 ABPP inh: blocks recombinant human glutathione S-transferase omega 1; shares compounds with GSTO1 inh; recombinant GSTO1, gel ABPP SE-Rh probe fluorescence; inhibition, % at 1 µM; actives 30% (n = 130);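 active = inhibition of the enzyme GSTO1 above about 75%, limit read from the data; inactive = inhibition below that limit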
# PAD4 confirm: PAD4 (human) inhibition, confirmed; shares compounds with PAD4 inh; recombinant PAD4, RCA probe fluorescence polarization; inhibition, % at 6.36 µM; actives 28% (n = 1,200); AID 488796;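 active = mean inhibition across replicates above the hit cutoff set by the earlier primary screen, cut at about 15% in these data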;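 note: inhibitors block active-site labeling by the probe so polarization falls; 0% = PAD4 with probe and DMSO and 100% = probe without PAD4 enzyme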
# HKDC1 act conf2: confirmation of human HKDC1 activators | recombinant HKDC1, G6PDH/diaphorase resazurin fluorescence; hits give low values | inhibition, % at 20 µM | AID 504708 | actives 14% (n = 740) | shares compounds with HKDC1 inhibitor;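 active = inhibition at or below a set negative limit, negative inhibition meaning the enzyme was activated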
# UCH37 confirm: reconfirmed inhibitor of human deubiquitinase UCH37; AID 624100; actives 27% (n = 480); inhibition, % at 20 µM; shares compounds with UCH37 DUB inh; Proteasome-bound UCH37, Ub-AMC cleavage fluorescence;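 active = average inhibition over replicates above about 50%, so the earlier screening hit is confirmed, limit read from the data; inactive = the rest, counted as false positives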;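 note: based on cleavage rate fitted by regression over a 30 min kinetic read; 0% = proteasome plus Ub-AMC and 100% = Ub-AMC without proteasome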
# * marks the source's active call; other numbers are inactive results; x = no result given.
SMILES,UCH37 DUB inh,HKDC1 inhibitor,GSTO1 inh,PAD4 inh,TDP2 inh,CTSL1 counter,GSTO1 inh conf,HKDC1 act conf2,others
COc1cc2c(cc1OC)C(c1cc(Br)ccc1F)N(C(=O)CCl)CC2 (centres undefined),x,38*,86*,0,5,89*,96*,19,GSTO1 ABPP inh=87*
CC=NNC(=O)c1cc(Br)ccc1O,-76,x,x,x,x,x,x,x,
O=C(CSc1n[nH]c(=O)[nH]c1=O)Nc1ccc2c(c1)C(=O)c1ccccc1C2=O,12,52*,61*,1,20,0,78*,14,
COC(=O)c1ccccc1NC1=C/C(=N\S(=O)(=O)c2ccc(C(=O)O)cc2)c2ccccc2C1=O,90*,82*,86*,25*,x,47*,85*,86,PAD4 confirm=66*
COC(=O)c1ccc(NS(=O)(=O)c2ccc(OC)cc2)cc1,0,-5,4,2,1,0,x,x,
COC(=O)CCC(=O)OC1(C)C(=O)C2=CN(CC3CC3)C(c3ccc(OC)cc3)=CC2=C(Br)C1=O (centres undefined),4,37*,51*,-3,x,0,36*,-8,
O=C1C(Nc2ccccc2)=C/C(=N/S(=O)(=O)c2cccs2)c2ccccc21,x,68*,84*,63*,x,82*,95*,65,PAD4 confirm=58*
Cc1ccc(S(=O)(=O)/N=C2/C=C(Sc3ncn[nH]3)C(=O)c3ccccc32)cc1,x,69*,96*,39*,x,107*,88*,63,PAD4 confirm=10
N#CC1=C(N)Oc2n[nH]c(-c3cccs3)c2C1c1ccoc1 (centres undefined),11,7,6,-2,7,-4,x,x,
COC(=O)C1=C(C(C)=O)C(c2ccc(C)cc2)n2nnnc2N1 (centres undefined),8,0,0,0,-2,4,x,x,
Cc1ccc(NC(=O)CN(C)CC(=O)Nc2ccccc2Oc2ccccc2)cc1,1,-5,-8,-6,18,0,x,x,
COc1cc(C=NNC(=S)Nc2cccnc2)cc(OC)c1O,5,x,x,x,x,x,x,x,
Cc1ccc(C(=O)NNc2cc(N3CCCC3)nc(N3CCCC3)n2)cc1,49*,11,49*,8,x,0,72*,x,UCH37 confirm=50*
COC(=O)[C@@H]1CCC(C)[C@@H](c2ccc(C)cc2)N1C(=O)c1ccc(C=NOC(C)c2cn(C(CO)Cc3ccccc3)nn2)cc1 (some centres undefined),3,x,x,x,x,x,x,x,
CCc1ccc(S(=O)(=O)/N=C2\C=C(Nc3ccc(C(=O)O)cc3)C(=O)c3ccccc32)cc1,x,54*,94*,69*,72*,79*,91*,60,
CN(N=Cc1ccc([N+](=O)[O-])o1)c1ccccc1,5,x,x,x,x,x,x,x,
O=C1C(SCCO)=C(SCCO)C(=O)c2ccccc21,x,72*,87*,68*,78*,79*,84*,84,PAD4 confirm=39*
O=C(ON=C(c1ccccc1)c1ccncc1)c1ccccc1F,0,x,x,x,x,x,x,x,
Cc1[nH][nH]c(=O)c1C(c1c(C)[nH][nH]c1=O)c1cn(Cc2cccc3ccccc23)c2ccccc12,83*,17,55*,31*,60*,3,41*,x,PAD4 confirm=25*;UCH37 confirm=50
C#CCOCCOCCOCCNc1nc(N2CCN(C(=O)[C@H]([C@@H](C)CC)n3cc([C@@H](N)CO)nn3)CC2)nc(N2CCN(C(=O)[C@H](CCCCN)n3cc([C@@H](N)C(C)CC)nn3)CC2)n1 (some centres undefined),1,6,6,4,7,4,x,x,
CC(C(=O)O)N1C(=O)/C(=C/C=C/c2ccco2)SC1=S (centres undefined),2,56*,64*,-1,3,4,30,5,
O=C1C(Cl)=C(Nc2ccc3cn[nH]c3c2)C(=O)c2ccccc21,46*,7,83*,48*,4,28*,90*,x,PAD4 confirm=15*;UCH37 confirm=13
Cc1cc(/C=N/NC(N)=S)c(C)n1-c1cccc(Cl)c1,x,18,3,-3,5,14,x,x,
CC(=NNC(=O)c1ccc(CN2CCOCC2)cc1)c1ccc([N+](=O)[O-])cc1,1,x,x,x,x,x,x,x,
COc1cc(NS(=O)(=O)c2ccc(C)cc2)c2ncccc2c1,2,10,29,-5,-2,-2,x,x,
SMILES,UCH37 DUB inh,HKDC1 inhibitor,GSTO1 inh,PAD4 inh,TDP2 inh,CTSL1 counter,GSTO1 inh conf,HKDC1 act conf2,others
O=C(NN=Cc1ccncc1)NC12CC3CC(CC(C3)C1)C2,2,x,x,x,x,x,x,x,
CNCc1ccccc1Sc1cc(O)ccc1O,4,64*,89*,-2,13,-6,55*,65,
O=C(COc1cccc(Br)c1)NN=C1CCSC1,1,x,x,x,x,x,x,x,
CCOC(=O)C1CCN(C(=O)Nc2ccc3nc(-c4ccco4)c(-c4ccco4)nc3c2)CC1,-45,43*,80*,-3,x,6,32,0,
COC(=O)CCC(=O)OC1(C)C(=O)C2=CN(c3ccccc3)C(c3ccc(OC)cc3)=CC2=C(Br)C1=O (centres undefined),2,38*,45*,-20,16,-6,13,29,
O=C(O)CCNc1cc(N2CCN(C(=O)c3ccco3)CC2)c2noc3c2c1C(=O)c1ccccc1-3,x,39*,63*,21*,38*,22*,75*,14,PAD4 confirm=-46
COc1ccc(C=Nn2cnc3c([nH]c4ccc(F)cc43)c2=O)cc1CN1CCCC1,8,x,x,x,x,x,x,x,
COc1cc(C=NNc2nc3ccccc3[nH]2)cc(OC)c1O,-4,x,x,x,x,x,x,x,
COC(=O)CCC(=O)OC1(C)C(=O)C2=CN(Cc3ccccc3)C(c3ccc(OC)cc3)=CC2=C(Br)C1=O (centres undefined),5,43*,50*,-27,8,-3,14,13,
CCOC(=O)c1cnc(SC)nc1N,3,-6,1,-4,5,-3,x,x,
CCOC(=O)NN=C(C)c1ccccc1OC(F)F,2,x,x,x,x,x,x,x,
O=C(O)c1cc(O)c2c(c1)[C@@H]([C@H]1c3cc(C(=O)O)cc(O)c3C(=O)c3c(O[C@@H]4O[C@H](CO)[C@@H](O)[C@H](O)[C@H]4O)cccc31)c1cccc(OC3O[C@H](CO)[C@@H](O)[C@H](O)[C@H]3O)c1C2=O (some centres undefined),31*,83*,84*,-47,22,12,80*,51,
